Blank lines part the entries; values can stand above or below the compound they belong to.
Experiments:
[1] = biological target: T1, PIP4K2C (Homo sapiens, UniProt Q8TBX8); assay: KiNativ cellular kinase profiling; assay type: cell-based; conditions: A375 cells, 1 μM, 3 hours, labeling site ATP
T1 sequence (Q8TBX8 1-421): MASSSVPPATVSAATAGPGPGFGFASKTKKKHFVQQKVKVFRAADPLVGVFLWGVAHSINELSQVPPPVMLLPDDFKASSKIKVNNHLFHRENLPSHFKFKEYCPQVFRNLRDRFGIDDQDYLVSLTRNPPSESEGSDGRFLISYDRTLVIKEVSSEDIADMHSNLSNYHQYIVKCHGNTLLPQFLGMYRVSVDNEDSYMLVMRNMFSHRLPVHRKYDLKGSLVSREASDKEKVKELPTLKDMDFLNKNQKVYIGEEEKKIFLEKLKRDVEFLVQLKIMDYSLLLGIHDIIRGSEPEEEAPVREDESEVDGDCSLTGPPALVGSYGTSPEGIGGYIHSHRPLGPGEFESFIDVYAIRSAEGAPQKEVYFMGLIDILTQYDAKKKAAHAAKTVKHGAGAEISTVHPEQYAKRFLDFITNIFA

[2] = biological target: PIK3C3 (Homo sapiens, UniProt Q8NEB9); assay: KiNativ cellular kinase profiling; assay type: cell-based; conditions: A375 cells, 1 μM, 3 hours, PIK3C3, labeling site ATP
Chain of PIK3C3 (Q8NEB9 whole entry): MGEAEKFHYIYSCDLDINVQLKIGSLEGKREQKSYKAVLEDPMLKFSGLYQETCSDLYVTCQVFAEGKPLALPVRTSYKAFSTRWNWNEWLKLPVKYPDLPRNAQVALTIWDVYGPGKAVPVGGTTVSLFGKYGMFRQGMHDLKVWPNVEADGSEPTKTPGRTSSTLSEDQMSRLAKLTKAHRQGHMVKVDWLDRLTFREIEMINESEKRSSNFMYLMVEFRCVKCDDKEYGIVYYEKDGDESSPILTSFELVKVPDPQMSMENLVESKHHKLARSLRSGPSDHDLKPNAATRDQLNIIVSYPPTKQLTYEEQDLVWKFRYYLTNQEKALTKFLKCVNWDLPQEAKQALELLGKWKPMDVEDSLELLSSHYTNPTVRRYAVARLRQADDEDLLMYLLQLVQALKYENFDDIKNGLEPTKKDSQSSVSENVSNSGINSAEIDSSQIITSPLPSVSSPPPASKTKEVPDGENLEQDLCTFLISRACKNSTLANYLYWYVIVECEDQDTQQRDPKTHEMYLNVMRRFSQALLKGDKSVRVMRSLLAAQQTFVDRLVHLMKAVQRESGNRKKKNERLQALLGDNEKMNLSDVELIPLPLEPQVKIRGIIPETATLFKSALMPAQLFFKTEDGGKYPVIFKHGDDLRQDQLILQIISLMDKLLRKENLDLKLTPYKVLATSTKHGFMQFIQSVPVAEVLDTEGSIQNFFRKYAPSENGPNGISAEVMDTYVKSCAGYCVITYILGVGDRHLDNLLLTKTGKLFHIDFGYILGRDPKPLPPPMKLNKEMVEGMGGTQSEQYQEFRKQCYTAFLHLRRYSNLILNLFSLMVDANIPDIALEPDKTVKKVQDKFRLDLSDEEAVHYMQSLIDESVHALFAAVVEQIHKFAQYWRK

[3] = system: JNK; assay: pulse-chase ATP-biotin binding kinetics assay in A375 cells; assay type: cell-based; conditions: same pulse-chase protocol
In short: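 A375 cells treated with 1 μM test compound for 1–5 h, then washed three times in PBS. Lysed in NP-40/CHAPS buffer for 30 min at 4°C, cleared, and gel-filtered into HEPES kinase buffer (about 5–15 mg/ml protein). Lysate labelled with 5 μM ATP-biotin probe for 1 h, reduced with DTT, alkylated with iodoacetamide, and pulled down on streptavidin for 2 h. Read-out: SDS-PAGE and JNK immunoblot.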

[4] = system: c-Jun phosphorylation in HeLa and A375 cells; assay: cellular c-Jun phosphorylation, statements for both assay formats; assay type: cell-based; conditions: relative to JNK-IN-5
[5] = biological target: KIT(V559D,T670I) (Homo sapiens, UniProt P10721, T670I/V559D); assay: KinomeScan dissociation constant; assay type: binding
Chain of KIT(V559D,T670I) (P10721 26-976 V559D/T670I): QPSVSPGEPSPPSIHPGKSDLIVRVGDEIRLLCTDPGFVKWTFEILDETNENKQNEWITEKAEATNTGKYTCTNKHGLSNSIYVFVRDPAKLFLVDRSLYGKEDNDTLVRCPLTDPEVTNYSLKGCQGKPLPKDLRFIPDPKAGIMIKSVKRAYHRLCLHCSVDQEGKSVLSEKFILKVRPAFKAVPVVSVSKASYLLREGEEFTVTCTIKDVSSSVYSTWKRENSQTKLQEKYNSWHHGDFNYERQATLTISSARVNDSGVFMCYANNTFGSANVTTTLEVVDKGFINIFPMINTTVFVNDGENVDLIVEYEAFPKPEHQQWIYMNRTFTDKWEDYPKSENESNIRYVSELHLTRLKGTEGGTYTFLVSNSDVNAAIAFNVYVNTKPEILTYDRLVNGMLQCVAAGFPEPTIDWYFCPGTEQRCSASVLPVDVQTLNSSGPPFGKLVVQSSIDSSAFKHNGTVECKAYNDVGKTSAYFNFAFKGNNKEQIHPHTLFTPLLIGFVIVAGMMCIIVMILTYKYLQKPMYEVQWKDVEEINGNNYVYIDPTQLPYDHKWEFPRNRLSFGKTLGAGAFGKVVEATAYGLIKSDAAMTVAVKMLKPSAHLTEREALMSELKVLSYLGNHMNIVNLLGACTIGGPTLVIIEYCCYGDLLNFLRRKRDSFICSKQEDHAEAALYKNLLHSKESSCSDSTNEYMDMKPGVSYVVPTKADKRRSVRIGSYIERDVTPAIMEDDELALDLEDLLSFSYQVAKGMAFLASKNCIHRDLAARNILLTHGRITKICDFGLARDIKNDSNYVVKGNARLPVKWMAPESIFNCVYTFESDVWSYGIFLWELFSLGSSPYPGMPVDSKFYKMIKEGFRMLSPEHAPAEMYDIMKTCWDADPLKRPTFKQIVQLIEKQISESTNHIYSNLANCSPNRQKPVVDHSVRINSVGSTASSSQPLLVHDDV

[6] = biological target: MET(M250T) (Homo sapiens, UniProt P08581, M1250T); assay: enzymatic kinase assay on potential off-target; assay type: biochemical
Chain of MET(M250T) (P08581 956-1390 M1250T limits assumed): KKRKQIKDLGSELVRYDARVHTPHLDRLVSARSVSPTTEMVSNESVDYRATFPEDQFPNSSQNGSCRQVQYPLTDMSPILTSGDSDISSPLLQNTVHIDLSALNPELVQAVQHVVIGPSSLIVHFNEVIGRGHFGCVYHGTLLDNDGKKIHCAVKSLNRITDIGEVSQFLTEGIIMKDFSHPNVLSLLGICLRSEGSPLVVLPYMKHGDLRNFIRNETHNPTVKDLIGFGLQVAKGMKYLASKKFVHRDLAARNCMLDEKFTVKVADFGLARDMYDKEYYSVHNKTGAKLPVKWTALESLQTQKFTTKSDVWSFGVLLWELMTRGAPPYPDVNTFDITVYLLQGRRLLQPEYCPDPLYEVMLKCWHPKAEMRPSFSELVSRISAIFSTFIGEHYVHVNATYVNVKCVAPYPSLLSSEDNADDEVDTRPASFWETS

[7] = biological target: KIT(L576P) (Homo sapiens, UniProt P10721, L576P); assay: KinomeScan dissociation constant; assay type: binding
Chain of KIT(L576P) (P10721 26-976 L576P): as the sequence (P10721 26-976 V559D/T670I) above, with D534V, L551P, I645T counted along it

[8] = biological target: T2, IRAK1 (Homo sapiens, UniProt P51617); assay: follow-up IC50 determination after enzymatic panel; assay type: biochemical
T2 sequence (P51617 whole entry, species assumed): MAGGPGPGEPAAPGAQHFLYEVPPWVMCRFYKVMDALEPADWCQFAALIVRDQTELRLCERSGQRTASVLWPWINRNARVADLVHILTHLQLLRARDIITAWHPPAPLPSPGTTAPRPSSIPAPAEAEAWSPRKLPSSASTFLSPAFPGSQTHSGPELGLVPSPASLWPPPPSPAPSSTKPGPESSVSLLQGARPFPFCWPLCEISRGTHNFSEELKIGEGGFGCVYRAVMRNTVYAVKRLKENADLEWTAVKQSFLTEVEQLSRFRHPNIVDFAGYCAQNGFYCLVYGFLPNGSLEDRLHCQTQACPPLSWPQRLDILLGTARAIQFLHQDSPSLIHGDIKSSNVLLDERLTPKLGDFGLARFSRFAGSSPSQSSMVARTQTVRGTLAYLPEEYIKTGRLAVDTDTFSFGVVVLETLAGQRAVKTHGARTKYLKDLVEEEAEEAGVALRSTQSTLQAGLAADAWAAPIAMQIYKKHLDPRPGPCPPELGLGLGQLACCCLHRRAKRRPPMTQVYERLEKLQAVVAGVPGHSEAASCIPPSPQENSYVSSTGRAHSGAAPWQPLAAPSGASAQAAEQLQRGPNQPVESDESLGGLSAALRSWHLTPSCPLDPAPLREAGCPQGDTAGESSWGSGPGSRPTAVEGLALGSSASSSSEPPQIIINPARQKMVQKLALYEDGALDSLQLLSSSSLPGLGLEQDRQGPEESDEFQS

[9] = biological target: NUAK1 (Homo sapiens, UniProt O60285); assay: follow-up IC50 determination after enzymatic panel; assay type: biochemical
Chain of NUAK1 (O60285 whole entry): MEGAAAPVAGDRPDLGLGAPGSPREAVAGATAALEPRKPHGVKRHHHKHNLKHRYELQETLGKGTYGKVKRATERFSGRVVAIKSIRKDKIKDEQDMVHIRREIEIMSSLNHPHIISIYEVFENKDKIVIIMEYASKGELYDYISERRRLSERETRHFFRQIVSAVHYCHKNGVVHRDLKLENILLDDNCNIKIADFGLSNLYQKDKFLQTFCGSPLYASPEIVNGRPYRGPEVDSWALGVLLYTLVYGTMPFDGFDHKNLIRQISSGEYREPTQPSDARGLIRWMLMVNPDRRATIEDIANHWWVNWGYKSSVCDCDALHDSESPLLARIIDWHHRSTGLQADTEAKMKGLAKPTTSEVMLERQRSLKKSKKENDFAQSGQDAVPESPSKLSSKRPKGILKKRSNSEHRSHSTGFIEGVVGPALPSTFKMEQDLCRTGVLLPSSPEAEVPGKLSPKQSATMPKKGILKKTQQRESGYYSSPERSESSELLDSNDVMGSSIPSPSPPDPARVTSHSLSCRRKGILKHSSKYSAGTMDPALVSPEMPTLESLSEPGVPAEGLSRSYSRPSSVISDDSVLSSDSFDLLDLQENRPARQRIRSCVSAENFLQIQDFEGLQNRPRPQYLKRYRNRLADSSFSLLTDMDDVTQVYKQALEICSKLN

[10] = biological target: T2, IRAK1; assay: enzymatic kinase assay on potential off-target; assay type: biochemical; conditions: IC50 (nM) (enzymatic) IRAK1
[11] = system: potential additional kinase targets; assay: follow-up biochemical and binding assays on potent binding targets; conditions: enzymatic assay or dissociation constant follow-up
[12] = biological target: JNK3 (Homo sapiens, UniProt P53779); assay: intact protein mass spectrometry of inhibitor-labeled JNK3; assay type: binding; conditions: incubation with JNK3, electrospray mass spectrometry
Chain of JNK3 (P53779 whole entry): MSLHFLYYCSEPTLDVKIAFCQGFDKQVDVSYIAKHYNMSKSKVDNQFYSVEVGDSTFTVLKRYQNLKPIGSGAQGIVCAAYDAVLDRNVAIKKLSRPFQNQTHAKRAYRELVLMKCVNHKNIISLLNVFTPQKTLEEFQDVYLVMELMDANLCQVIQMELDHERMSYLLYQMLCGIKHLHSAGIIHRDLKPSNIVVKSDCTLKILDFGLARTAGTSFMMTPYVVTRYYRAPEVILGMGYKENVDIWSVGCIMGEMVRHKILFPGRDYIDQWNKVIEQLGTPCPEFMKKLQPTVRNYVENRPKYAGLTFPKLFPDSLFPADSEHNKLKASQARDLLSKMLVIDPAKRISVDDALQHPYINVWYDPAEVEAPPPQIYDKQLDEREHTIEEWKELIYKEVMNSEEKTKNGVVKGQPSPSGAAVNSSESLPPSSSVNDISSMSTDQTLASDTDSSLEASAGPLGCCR

[13] = biological target: ERK8 (Homo sapiens, UniProt Q8TD08); assay: follow-up IC50 determination after enzymatic panel; assay type: biochemical
Chain of ERK8 (Q8TD08 whole entry): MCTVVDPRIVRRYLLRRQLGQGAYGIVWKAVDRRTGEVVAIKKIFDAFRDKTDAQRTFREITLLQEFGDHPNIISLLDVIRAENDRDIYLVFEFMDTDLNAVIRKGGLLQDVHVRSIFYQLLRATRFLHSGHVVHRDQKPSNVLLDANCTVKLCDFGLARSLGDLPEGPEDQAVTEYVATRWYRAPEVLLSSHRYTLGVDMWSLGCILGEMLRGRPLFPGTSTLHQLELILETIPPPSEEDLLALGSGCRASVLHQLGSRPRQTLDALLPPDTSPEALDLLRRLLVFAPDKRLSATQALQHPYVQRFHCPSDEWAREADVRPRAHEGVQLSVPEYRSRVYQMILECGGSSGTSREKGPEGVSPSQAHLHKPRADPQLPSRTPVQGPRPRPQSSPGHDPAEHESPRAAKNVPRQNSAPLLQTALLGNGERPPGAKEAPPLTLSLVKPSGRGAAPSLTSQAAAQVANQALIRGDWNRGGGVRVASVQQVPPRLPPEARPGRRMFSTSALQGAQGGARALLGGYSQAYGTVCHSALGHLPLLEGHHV

Compound: CCC(=O)Nc1cccc(C(=O)Nc2ccc(Nc3nccc(-c4cccnc4)n3)cc2)c1 [JNK-IN-6]
Percent inhibition of kinase labeling by ATP-biotin ([1]; first of two table lines): −4.7%
Percent inhibition of kinase labeling by ATP-biotin ([1]; second of two table lines): 35.7%
Percent inhibition of kinase labeling by ATP-biotin ([2]; first of two table lines): 26.5%
Percent inhibition of kinase labeling by ATP-biotin ([2]; second of two table lines): 3.1%
protection of JNK from labeling by ATP-biotin [3]: incapable of protecting JNK from labeling by ATP-biotin
fold loss in potency / fold higher IC50 for cellular JNK inhibition [4]: 50 fold

Kd [5]: 56 nM
IC50 [6]: > 10000 nM
Compound: Cc1cc(NC(=O)c2cccc(NC(=O)/C=C/CN(C)C)c2)ccc1Nc1nccc(-c2cccnc2)n1 [JNK-IN-8]

Compound: CN(C)C/C=C/C(=O)Nc1cccc(C(=O)Nc2ccc(Nc3nccc(/C(C#N)=C4\Nc5ccccc5S4)n3)cc2)c1 [JNK-IN-12]
Percent inhibition of kinase labeling by ATP-biotin ([1]; first of two table lines): 43.9%
Percent inhibition of kinase labeling by ATP-biotin ([1]; second of two table lines): 42.6%
Percent inhibition of kinase labeling by ATP-biotin ([2]; first of two table lines): 7.5%
Percent inhibition of kinase labeling by ATP-biotin ([2]; second of two table lines): −0.5%

Compound: CN(C)C/C=C/C(=O)Nc1cccc(C(=O)Nc2ccc(Nc3nccc(-c4cccnc4)n3)cc2)c1 [JNK-IN-7]
Kd [7]: 40 nM
IC50 [8]: < 200 nM
IC50 [9]: < 200 nM
IC50 [10]: ~10 nM
number of additional kinases with Kd or IC50 of 100 nM or less [11]: eight
covalent modification of JNK3 (mass spectrometry) [12]: addition of a single molecule of inhibitor to the protein and labeling of Cys154
IC50 [13]: < 200 nM

— PMC3270411 (Chemistry & biology, 2012)
